Source: PubChem BioAssay
APJ antag = antagonists of human APJ apelin receptor; AID 2521; inhibition, % at 20 µM; CHO-K1 APJ beta-arrestin complementation, luminescence; 0.32% of 330,000 active;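 active means inhibition above about 40% at 20 µM, limit read from the data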;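 further: cells challenged with 10 nM apelin-13 agonist together with compound; plate controls were apelin-13 plus DMSO wells for no effect and DMSO wells lacking apelin-13 for full effect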
APJ ag = agonists of human APJ apelin receptor. 0.11% of 330,000 active. P35414. CHO-K1 APJ PathHunter beta-arrestin, luminescence; 0% DMSO wells, 100% apelin. activation, % at 20 µM;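 active means activation more than six SD over the plate average, tested at 20 µM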;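 further: 0% = DMSO alone and 100% = apelin-13 at 10 nM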
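Test system: CHO-K1 APJ beta-arrestin complementation cell line | Compound: Single test compound dose, 20 µM final, 1% DMSO | Incubation: Compound 90 min 25 °C, reagent 1 h | Measured by: beta-gal luminescence | Read-out basis: APJ–arrestin association signal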
CCR6 antagonist = blocks CCL20-driven beta-arrestin recruitment at human CCR6; CHO-K1 CCR6 PathHunter beta-arrestin, luminescence, CCL20-stimulated; inhibition, % at 20 µM; 0.49% of 340,000 active; AID 493098;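 active means compounds whose inhibition of the agonist-driven luminescence signal at 20 µM reaches about 50%, limit read from the data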;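 further: cells stimulated with CCL20 at 14 nM final; plate controls were DMSO with CCL20 for no effect and DMSO without agonist for full effect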
CXCR6 inh = inhibitors of human CXCR6 receptor; O00574; CHO-K1 PathHunter CXCR6 beta-arrestin, luminescence; inhibition, % at 20 µM; 0.36% of 360,000 active; AID 602244; in the data active means inhibition above about 34%, passing the limit was not always enough;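 further: antagonist mode with CXCL16 agonist at 10 nM final; 0% = 10 nM CXCL16 with DMSO and 100% = unstimulated wells without agonist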
EBI2 block = antagonists of human EBI2 receptor. P32249. EBI2 beta-arrestin recruitment, luminescence, 7a,25-OHC stimulated. inhibition, % at 5 µM. 0.81% of 360,000 active. AID 651636; in the data active means inhibition above about 38%;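 further: enzyme fragment complementation signal reports receptor beta-arrestin coupling in cells; 0% = agonist plus DMSO wells and 100% = wells without agonist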
Target sequence (P32249 whole entry, looked up, the tested form may be a part): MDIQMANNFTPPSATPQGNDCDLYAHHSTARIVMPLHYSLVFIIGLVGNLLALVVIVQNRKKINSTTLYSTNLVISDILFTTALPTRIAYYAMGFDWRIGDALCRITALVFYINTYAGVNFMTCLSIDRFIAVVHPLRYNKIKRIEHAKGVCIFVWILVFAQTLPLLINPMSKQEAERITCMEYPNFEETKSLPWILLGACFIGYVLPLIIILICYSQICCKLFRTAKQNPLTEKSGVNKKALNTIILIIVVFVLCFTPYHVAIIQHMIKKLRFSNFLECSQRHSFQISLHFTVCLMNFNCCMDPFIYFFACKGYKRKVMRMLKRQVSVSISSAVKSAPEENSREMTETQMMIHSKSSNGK
* = called active by the depositor; . = no result given. This is a sample that favours compounds with a hit; in the whole collection about 1.5% have one here.

SMILES | APJ antag | APJ ag | CCR6 antagonist | CXCR6 inh | EBI2 block
COC(=O)C1(C)COP(=O)(NC23CC4CC(CC(C4)C2)C3)OC1 (configuration not stated) | . | . | 10 | 8 | -7
O=C1C=CC2(O[C@H](c3ccccc3)[C@@H](c3ccccc3)O2)[C@H](Sc2ccccc2O)C1 | . | . | 104* | 94* | 72*
CCCCCCCN1CCC(=O)N([C@H](CO)CC(C)C)CC1 | 10 | 15 | 0 | -3 | -4
O=C(CN1C(=O)/C(=C\c2ccccc2Br)Oc2ccccc21)NCCCN1CCOCC1 | 17 | -4 | 68* | 1 | 4
N#Cc1c(Nc2ccccc2)c(/C=N/NCCO)c[nH]c1=O | 5 | -3 | 0 | -9 | -1
CCOC(=O)CNc1nc(C(C)(C)C)nc2c1nnn2Cc1ccccc1 | 4 | 2 | -1 | -3 | 6
CCCCNc1c(CCc2ccccc2)nc2nc(C)cc(C)n12 | . | . | . | 6 | 1
NC(N)=N/N=C(\N=Nc1ccccc1)c1ccc(Cl)cc1 | . | . | 63* | 12 | 2
Cc1cc(OC(C)C(=O)NCc2ccncc2)c2c(C)c(C)c(=O)oc2c1 (configuration not stated) | -34 | 2 | 6 | -2 | -5
Cc1ccc(S(=O)(=O)N2CCC(NC(=O)c3cccnc3)CC2)cc1Cl | 2 | -2 | 7 | 9 | 9
CCOc1ccc(NCC(=O)c2ccc(C)cc2)cc1 | 6 | -2 | 68* | 51* | -6
CC(C)(C)c1cnnn1-c1ccc(C=O)cc1 | 7 | -1 | -12 | -8 | -7
CS(=O)(=O)N(CC(=O)Nc1cccnc1)c1ccc2c(c1)OCO2 | 3 | -5 | -4 | -5 | -2
O=C(C[n+]1cn(C(F)F)c2ccccc21)c1ccc(OC(F)F)cc1 | -86 | 18* | -11 | -13 | 0
N/C(Cc1ccc([N+](=O)[O-])cc1)=N\OC(=O)c1cccc(Br)c1 | -40 | 4 | 2 | -24 | -2
CCn1nc([N+](=O)[O-])c(C(C#N)c2nc3cc(C(F)(F)F)ccc3s2)c(Cl)c1=O (configuration not stated) | 56* | -11 | 52* | 38 | 6
COc1cccc(CNC(=O)COC(=O)CCS(=O)(=O)c2ccc(C)cc2)c1 | 11 | -2 | 8 | -4 | -14
Cc1ccc(Nc2c(-c3ccccn3)nc3cccc(C)n23)cc1 | 23 | -10 | 64* | 42* | 22
CCC1=NN(C(=O)c2ccccc2O)C(O)(c2ccccc2)C1 (configuration not stated) | 19 | -5 | 43 | 20 | 9
Cc1cc(NS(=O)(=O)c2ccc(NC(=S)NC(=O)c3ccc(Cl)cc3Cl)cc2)no1 | 30 | 0 | 52* | 9 | 10
O=C(/C=C/c1cccs1)c1ccc([N+](=O)[O-])cc1 | -26 | 2 | 2 | -28 | 1
Cc1cc(NC(=O)c2ccccc2F)n(-c2nc3ccccc3[nH]2)n1 | 33 | -2 | 24 | 11 | -1
CN(C)c1ccc(C=c2c3ccccc3n3c2c2c([n+]3C)CCCC2)cc1 | . | . | 47 | 45* | -11
CN(C)c1ccc(/C=C2/C[N+](C)(C)C/C(=C/c3ccc(N(C)C)cc3)C2=O)cc1 | . | . | 62* | 49* | -17
O=C(Nc1nc(-c2ccccc2)cs1)C1CCCN(S(=O)(=O)c2ccccc2)C1 (configuration not stated) | 6 | 7 | 66* | -8 | -14
SMILES | APJ antag | APJ ag | CCR6 antagonist | CXCR6 inh | EBI2 block
Cc1nc(Cl)cc(CS(=O)(=O)c2ccc(Cl)cc2)n1 | 14 | -3 | -10 | 1 | -15
CC(C)(C)NC(=O)CN(Cc1ccccc1)S(=O)(=O)c1ccccc1 | 13 | -1 | 5 | 9 | 8
Cc1ccc(S(=O)(=O)N2[C@H](CC(=O)c3ccc(Cl)c(Cl)c3)OC[C@@H]2C(C)C)cc1 | . | . | . | . | 12
Cc1cccc2c1NC(=O)/C2=C\C(=O)c1cccs1 | 12 | 0 | 46 | 12 | 43*
COc1ccc(C(=O)OCC(=O)NC(=O)NC2CCCC2)cc1OC | 4 | 2 | 2 | -6 | -6
FC(F)(F)c1cccc(NC(=S)Nc2ccc(Cl)cc2Cl)c1 | -7 | 0 | 5 | -10 | -4
Nc1cccc2c1C(=O)N(C(=O)/C=C/c1cccc(Br)c1)C2=O | . | . | 64* | 38* | 2
CC1=NNC(=O)/C1=C\c1cn(-c2ccccc2)nc1-c1ccc(Cl)cc1 | -27 | 38* | -11 | -4 | 91*
CC(C)C[C@H]1C(=O)N2CCC[C@H]2[C@]2(O)O[C@](NC(=O)C3C=C4c5cccc6[nH]c(Br)c(c56)C[C@H]4N(C)C3)(C(C)C)C(=O)N12 (some centres not stated) | -3 | 4 | 2 | -2 | 90*
COc1ccc(C(=O)CC(=O)C(=O)Nc2ccc(Cl)cc2)cc1 | . | . | 53* | 18 | -12
O=C(NCc1ccc(Cl)cc1)N1CCN(C(=O)c2ccccc2)CC1 | . | . | . | 4 | 25
Cc1ccc(C2(C)NC(=O)N(CC(=O)Nc3ccc(S(=O)(=O)Nc4nccs4)cc3)C2=O)cc1 (configuration not stated) | -6 | 1 | 9 | 2 | -2
CCCCCCC(CC(=O)NCc1cccnc1)CC(=O)NCc1cccnc1 | 7 | -2 | 13 | 3 | 10
CNC(=S)Nc1ccc(C(N)=O)cc1 | 13 | -1 | -2 | 1 | -15
CCN(CC)S(=O)(=O)c1ccc2oc(C(=O)NCc3ccc(F)cc3)c(C)c2c1 | -1 | 0 | 11 | 5 | 50*
CCN(c1ccccc1)S(=O)(=O)c1cc(C(=O)Nc2cccc(Cl)c2)ccc1F | -7 | -3 | 17 | -4 | 24
CC(C)(Oc1ccc(F)cc1)C(=O)OCC(=O)c1ccc(S(C)(=O)=O)cc1 | 3 | -12 | 52* | 37 | 7
CCN(c1ccc(NC(=O)COC(=O)c2ccc([N+](=O)[O-])o2)cc1)C(C)C | -26 | 5 | -9 | -14 | -13
C[C@H](NC(=O)COc1ccccc1)C(=O)OCC(=O)c1cc2ccccc2o1 | . | . | 76* | 48* | 22
O=C1C(Cl)=C(NC(=O)c2ccccc2)C(=O)C(Cl)=C1NC(=O)c1ccccc1 | -37 | 1 | . | 88* | 32
NS(=O)(=O)c1ccc(NC(=O)COC(=O)c2ccc([N+](=O)[O-])s2)cc1 | -59 | 17* | -2 | -16 | -9
COc1cc(/C=C2/C(=O)c3cccc([N+](=O)[O-])c3C2=O)c(Br)cc1O | . | . | 97* | 86* | 23
CC(C)N=c1cc2n(-c3ccc(Cl)cc3)c3ccccc3nc-2cc1Nc1ccc(Cl)cc1 | 67* | -7 | 50 | 46* | 4
CCN(CC)S(=O)(=O)c1ccc(N2CC(C(=O)N3Cc4ccccc4CC3C(N)=O)CC2=O)cc1 (configuration not stated) | -14 | -3 | 1 | 4 | 2
CCc1cc(=O)n2[nH]c(-c3ccccc3)c(-c3ccccc3)c2n1 | 5 | -4 | 15 | 0 | -6
CCOC(=O)COc1ccccc1/C=C\[N+](=O)[O-] | . | . | 69* | 45* | -17
O=C(N/C(=C/c1ccccc1Cl)C(=O)N1CCCCC1)c1ccco1 | 4 | -5 | 16 | 6 | -20
